From ChEMBL document CHEMBL4725313, “Development of phenylthiourea derivatives as allosteric inhibitors of pyoverdine maturation enzyme PvdP tyrosinase” (Bioorg Med Chem Lett, 2020)
Active and inactive are the calls of the source. The rule behind the calls is not given here.

Columns and labels:
[1] = Inhibition of Pseudomonas aeruginosa PvdP tyrosinase
Pseudomonas aeruginosa [2] = experiment: Non-competitive inhibition of Pseudomonas aeruginosa PvdP tyrosinase assessed as Vmax at 0.2 uM by Lineweaver-Burk double reciprocal plot analysis (reference value: 0.0155 1/min)
Pseudomonas aeruginosa [3] = experiment: Non-competitive inhibition of Pseudomonas aeruginosa PvdP tyrosinase assessed as Vmax at 0.5 uM by Lineweaver-Burk double reciprocal plot analysis (reference value: 0.0155 1/min)
Pseudomonas aeruginosa [4] = experiment: Non-competitive inhibition of Pseudomonas aeruginosa PvdP tyrosinase assessed as Km at 0.2 uM by Lineweaver-Burk double reciprocal plot analysis (reference value: 1.136 mM)
Pseudomonas aeruginosa [5] = experiment: Non-competitive inhibition of Pseudomonas aeruginosa PvdP tyrosinase assessed as Km at 0.5 uM by Lineweaver-Burk double reciprocal plot analysis (reference value: 1.136 mM)
Pseudomonas aeruginosa [6] = experiment: Inhibition of Pseudomonas aeruginosa PvdP tyrosinase mutant at 1 uM
Mushroom tyrosinase = Mushroom tyrosinase (Agaricus bisporus, UniProt O42713+Q00024+C7FF04+C7FF05); experiment: Inhibition of mushroom tyrosinase
[7] = (§1) Inhibition of PvdP tyrosinase in Pseudomonas aeruginosa PAO1 assessed as reduction in pyoverdin production incubated for 24 hrs in low iron medium
How it was run: (§2)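 P. aeruginosa PAO1 grown 24 h in low-iron medium with a serial dilution of compound (200 - 0.79 µM; final DMSO 1%). Vehicle 1% DMSO as negative control. After incubation, pyoverdine read at 405 nm and cell growth at 600 nm.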

[8] = system: Pseudomonas aeruginosa PAO1; experiment: as §1; how it was run: as §2
[9] = Selectivity ratio of IC50 for mushroom tyrosinase to IC50 for Pseudomonas aeruginosa PvdP tyrosinase
Pseudomonas aeruginosa [10] = experiment: Inhibition of Pseudomonas aeruginosa PvdP tyrosinase up to 100 uM relative to control; settings: dose microM <=100

Work on Cc1ccc(NC(=S)NCc2ccc(Cl)cc2)cc1 yielded an IC50 ([1]; read-out: IC50) of 22.3 µM.
In the case of S=C(NCc1ccc(Cl)cc1)Nc1ccccc1, the IC50 ([1]; read-out: IC50) is reported as 0.57 µM, the Vmax (Pseudomonas aeruginosa [2]) is reported as 0.0126 min⁻¹ and the Vmax (Pseudomonas aeruginosa [3]) is reported as 0.0111 min⁻¹. For the same compound, the Km (Pseudomonas aeruginosa [4]) was 1130 µM, the Km (Pseudomonas aeruginosa [5]) was 1140 µM and the inhibition (Pseudomonas aeruginosa [6]) was “inactive”. For the same compound, the IC50 (Mushroom tyrosinase) was 328 µM, the IC50 [7] was 44.9 µM and the inhibition [8] was “Dose-dependent effect”. The “Ratio IC50” value [9] was > 500.
With Fc1cccc(Cl)c1NC(=S)Nc1ccccc1 the IC50 [1] was “Not Active”.
For Fc1ccc(CCNC(=S)Nc2ccccc2)cc1, the IC50 ([1]; read-out: IC50) was 22.6 µM.
In the case of S=C(NCc1ccccc1Cl)Nc1ccccc1, the IC50 ([1]; read-out: IC50) is reported as 7.9 µM, the IC50 (Mushroom tyrosinase) is reported as > 500 µM and the “Ratio IC50” value [9] is reported as > 500.
In the case of C=CCNC(=S)Nc1ccccc1, the IC50 [1] is reported as “Not Active”.
Work on COc1ccc(CN=C(S)Nc2ccccc2)cc1 yielded an IC50 ([1]; read-out: IC50) of 19.3 µM.
For NC(=S)Nc1ccccc1 [PHENYLTHIOUREA], the IC50 ([1]; read-out: IC50) was 174 µM.
For NC(=O)Nc1ccccc1 [PHENYLUREA], the IC50 [1] was “Not Active” and the inhibition (Pseudomonas aeruginosa [10]) was < 50%.
For CNC(=S)Nc1ccccc1, the IC50 [1] was “Not Active”.
Work on Fc1ccc(CNC(=S)Nc2ccccc2)cc1 yielded an IC50 ([1]; read-out: IC50) of 13.6 µM.
With S=C(NCc1c(Cl)cccc1Cl)Nc1ccccc1 the IC50 ([1]; read-out: IC50) was 7.6 µM, the IC50 (Mushroom tyrosinase) was > 500 µM and the “Ratio IC50” value [9] was > 500.
For S=C(NCc1ccccc1)Nc1ccccc1, the IC50 ([1]; read-out: IC50) was 19.4 µM.
CN(C)c1ccc(NC(=S)NCc2ccc(Cl)cc2)cc1 showed an IC50 ([1]; read-out: IC50) of 14.3 µM.
In the case of S=C(NCc1ccc(Br)cc1)Nc1ccccc1, the IC50 ([1]; read-out: IC50) is reported as 23.5 µM.
